Key:
[1] = target: T1, Free fatty acid receptor 1 (Homo sapiens, UniProt O14842); assay: Agonist activity at human GPR40 expressed in CHO-A12 cells assessed as increase in intracellular calcium flux measured for 100 secs by FLIPR assay; type: functional, cell-based
[2] = target: Free fatty acid receptor 1 (Mus musculus, UniProt Q76JU9); assay: Agonist activity at mouse GPR40 expressed in CHO-A12 cells assessed as increase in intracellular calcium flux measured for 100 secs by FLIPR assay; type: functional, cell-based
Free fatty acid receptor 1 (Mus musculus, UniProt Q76JU9), sequence (Q76JU9 whole entry): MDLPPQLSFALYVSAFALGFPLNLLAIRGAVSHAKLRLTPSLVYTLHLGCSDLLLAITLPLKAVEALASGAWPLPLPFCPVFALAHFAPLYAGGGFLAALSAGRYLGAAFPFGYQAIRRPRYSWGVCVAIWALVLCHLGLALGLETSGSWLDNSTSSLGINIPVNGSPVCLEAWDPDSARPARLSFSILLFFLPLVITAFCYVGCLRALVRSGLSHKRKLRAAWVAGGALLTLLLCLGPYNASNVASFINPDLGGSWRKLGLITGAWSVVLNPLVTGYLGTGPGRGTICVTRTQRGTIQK

[3] = target: Free fatty acid receptor 1 (Mus musculus) (UniProt Q76JU9); assay: Intrinsic activity at mouse GPR40 expressed in CHO-A12 cells assessed as increase in intracellular calcium flux at 8.3 uM measured for 100 secs by FLIPR assay […]; type: functional, cell-based
Free fatty acid receptor 1 (Mus musculus), sequence (Q76JU9 whole entry): as above

[4] = target: T1, Free fatty acid receptor 1; assay: Binding affinity to human GPR40 expressed in HEK293 cell membranes after 1 hr by radioligand displacement based scintillation counting method
In short: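 Binding of human GPR40 measured as Ki against a radioligand. Mean of at least two runs. Displacement of the label appears as a negative slope and potentiation as a positive one.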

[5] = target: T2, Peroxisome proliferator-activated receptor gamma (Homo sapiens, UniProt P37231); assay: Transactivation of human Gal4 fused PPARgamma-LBD expressed in HEK293 cells after 18 hrs by luciferase reporter gene assay; type: cell-based
T2 sequence (P37231 whole entry): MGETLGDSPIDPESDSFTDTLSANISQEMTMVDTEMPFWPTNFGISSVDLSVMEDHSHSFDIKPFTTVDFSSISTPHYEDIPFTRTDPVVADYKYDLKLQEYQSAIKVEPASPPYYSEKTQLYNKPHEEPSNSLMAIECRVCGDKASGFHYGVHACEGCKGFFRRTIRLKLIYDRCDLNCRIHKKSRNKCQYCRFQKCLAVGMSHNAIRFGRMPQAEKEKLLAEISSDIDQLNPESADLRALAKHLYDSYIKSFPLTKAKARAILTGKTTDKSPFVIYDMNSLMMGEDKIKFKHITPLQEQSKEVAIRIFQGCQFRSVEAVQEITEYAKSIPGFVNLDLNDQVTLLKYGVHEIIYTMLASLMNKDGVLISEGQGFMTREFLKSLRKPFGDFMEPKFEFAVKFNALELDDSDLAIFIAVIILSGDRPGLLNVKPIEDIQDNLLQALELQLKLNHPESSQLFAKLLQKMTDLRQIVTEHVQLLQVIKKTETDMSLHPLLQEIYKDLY
In short: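 Gal4 gene reporter transactivation assay for PPARγ; EC50 and Ymax reported.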

PPARgamma = target: T3, PPARgamma (Homo sapiens, UniProt P37231); assay: Transactivation of human Gal4 fused PPARgamma-LBD expressed in HEK293 cells at 4.8 uM after 18 hrs by luciferase reporter gene assay relative to […]; type: cell-based; conditions: HEK293 cells expressing Gal4-fused human PPARgamma-LBD
T3 sequence (P37231 whole entry): T2 sequence (P37231 whole entry)

T1 sequence (O14842 whole entry): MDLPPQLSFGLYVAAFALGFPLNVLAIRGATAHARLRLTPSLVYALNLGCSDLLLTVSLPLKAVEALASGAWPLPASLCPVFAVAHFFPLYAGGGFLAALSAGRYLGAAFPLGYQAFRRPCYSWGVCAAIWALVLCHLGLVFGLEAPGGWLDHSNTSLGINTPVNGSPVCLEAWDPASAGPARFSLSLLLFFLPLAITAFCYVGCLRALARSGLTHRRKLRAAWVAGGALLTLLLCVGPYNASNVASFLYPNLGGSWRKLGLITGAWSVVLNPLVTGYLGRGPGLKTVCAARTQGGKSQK

| SMILES | EC50 [1] | EC50 [2] | Intrinsic activity [3] | Ki [4] | EC50 [5] | Emax at 18 h, 4.8 µM (PPARgamma) | Activity ([5]; human, hek293, 18 h) |
| --- | --- | --- | --- | --- | --- | --- | --- |
| Cc1ccc(Oc2ccc(N3CCC[C@H]3CC(=O)O)cc2)cc1 | 490 nM | > 33000 nM | – | – | – | – | – |
| O=C(O)C[C@@H]1CCN1c1ccc(OCc2ccc(Cl)cc2Cl)cc1 | 260 nM | 440 nM | 88% | – | – | – | – |
| Cc1c(Cl)cccc1Oc1ccc(N2C[C@@H](C(F)(F)F)C[C@H]2CC(=O)O)cc1 | 82 nM | 430 nM | 50% | 13 nM | – | – | – |
| COc1ccc(F)c(-c2ccc(Cc3ccc(N4C[C@H](C(F)(F)F)C[C@H]4CC(=O)O)cc3)c(C)c2)c1 | 1700 nM | 1100 nM | 140% | – | – | – | – |
| Cc1ccccc1Oc1ccc(N2CCC[C@H]2CC(=O)O)cc1 | 74 nM | 5600 nM | 69% | 4400 nM | 32000 nM | 27% | – |
| Cc1ccccc1Cc1ccc(N2[C@H](CC(=O)O)CC[C@@H]2C)cc1 | 6200 nM | > 33000 nM | – | – | – | – | – |
| Cc1cccc(Oc2ccc(N3CCC[C@H]3CC(=O)O)cc2)c1 | 260 nM | 2400 nM | 83% | – | – | – | – |
| O=C(O)C[C@@H]1CCCN1c1ccc(OCc2ccc(Cl)cc2Cl)cn1 | 220 nM | > 33000 nM | – | – | – | – | – |
| O=C(O)C1CCN(c2ccc(OCc3ccc(Cl)cc3Cl)cc2)C1 (stereo not given) | 2100 nM | > 16000 nM | – | – | – | – | – |
| O=C(O)CC1CCN(c2ccc(OCc3ccc(Cl)cc3Cl)cc2)C1 (stereo not given) | > 33000 nM | > 33000 nM | – | – | – | – | – |
| O=C(O)C[C@@H]1CCCN1c1ccc(Oc2ccccc2)cc1 | 560 nM | > 16000 nM | – | 6500 nM | – | – | – |
| O=C(O)C[C@H]1CCN1c1ccc(OCc2ccc(Cl)cc2Cl)cc1 | 13000 nM | > 17000 nM | – | – | – | – | – |
| O=C(O)CC1CCCCN1c1ccc(OCc2ccc(Cl)cc2Cl)cc1 (single isomer, unassigned; enantiomer 1) | > 33000 nM | > 33000 nM | – | – | – | – | – |
| Cc1cc(OCc2ccccc2)ccc1Oc1ccc(N2C[C@@H](C(F)(F)F)C[C@H]2CC(=O)O)cc1 | 120 nM | 1500 nM | 34% | 10 nM | – | – | – |
| Cc1ccccc1Cc1ccc(N2CCC[C@H]2CC(=O)O)cc1 | 150 nM | > 33000 nM | – | 1300 nM | – | – | Not Active |
| COc1ccc(F)c(-c2cccc(Oc3ccc(N4CCC[C@H]4CC(=O)O)cc3)c2C)c1 | 310 nM | 3000 nM | 83% | – | – | – | – |
| Cc1ccccc1Cc1ccc(N2C[C@@H](F)C[C@H]2CC(=O)O)cc1 | 74 nM | > 33000 nM | – | 180 nM | – | – | – |
| O=C(O)CC1CCCCCN1c1ccc(OCc2ccc(Cl)cc2Cl)cc1 (single isomer, unassigned; enantiomer 2) | 11000 nM | > 33000 nM | – | – | – | – | – |
| Cc1ccccc1Cc1ccc(N2CC[C@H](C)[C@H]2CC(=O)O)cc1 | 120 nM | 1900 nM | 27% | 310 nM | – | – | – |
| Cc1cc(OCc2ccc(Cl)cc2Cl)ccc1N1CCC[C@H]1CC(=O)O | 8900 nM | 14000 nM | 70% | – | – | – | – |
| Cc1ccccc1Cc1ccc(N2C[C@@H](c3ccccc3)C[C@H]2CC(=O)O)cc1 | > 17000 nM | > 33000 nM | – | > 25000 nM | – | – | – |
| Cc1ccccc1Cc1ccc(N2C[C@@H](C(F)(F)F)C[C@H]2CC(=O)O)cc1 | 67 nM | 710 nM | 54% | 73 nM | – | – | – |
| O=C(O)C[C@@H]1CCCN1c1ccc(Oc2ccc(Cl)cc2)cc1 | 290 nM | > 33000 nM | – | – | – | – | – |
| Cc1ccccc1S(=O)(=O)c1ccc(N2CCC[C@H]2CC(=O)O)cc1 | > 33000 nM | > 33000 nM | – | – | – | – | – |
| O=C(O)C[C@@H]1CCCN1c1ccc(Oc2ccccc2F)cc1 | 150 nM | 6900 nM | 50% | 1300 nM | – | – | – |
| O=C(O)C1CC(=O)N(c2ccc(OCc3ccc(Cl)cc3Cl)cc2)C1 (stereo not given) | 5000 nM | > 33000 nM | – | – | – | – | – |

| SMILES | EC50 [1] | EC50 [2] | Intrinsic activity [3] | Ki [4] | EC50 [5] | Emax at 18 h, 4.8 µM (PPARgamma) | Activity ([5]; human, hek293, 18 h) |
| --- | --- | --- | --- | --- | --- | --- | --- |
| O=C(O)CC1CCCCCN1c1ccc(OCc2ccc(Cl)cc2Cl)cc1 (single isomer, unassigned; enantiomer 1) | 6400 nM | > 16000 nM | – | – | – | – | – |
| O=C(O)C[C@@H]1CCCN1c1ccc(Oc2ccc(Cl)cc2Cl)cc1 | 360 nM | 3200 nM | 120% | – | – | – | – |
| O=C(O)C[C@@H]1C[C@H](C(F)(F)F)CN1c1ccc(Oc2ccccc2OC(F)(F)F)cc1 | 170 nM | 740 nM | 44% | – | – | – | – |
| Cc1ccccc1Cc1ccc(N2C[C@@H](C)C[C@H]2CC(=O)O)cc1 | 140 nM | 1100 nM | 43% | 360 nM | – | – | – |
| O=C(O)CC1CCCCN1c1ccc(OCc2ccc(Cl)cc2Cl)cc1 (single isomer, unassigned; enantiomer 2) | > 17000 nM | > 33000 nM | – | – | – | – | – |
| Cc1ccccc1Sc1ccc(N2CCC[C@H]2CC(=O)O)cc1 | 570 nM | > 17000 nM | – | – | – | – | – |
| O=C(O)C[C@H]1CCCN1c1ccc(OCc2ccc(Cl)cc2Cl)cc1 | 880 nM | > 17000 nM | – | – | – | – | – |
| COc1ccc(Oc2ccc(N3CCC[C@H]3CC(=O)O)cc2)cc1 | 520 nM | > 33000 nM | – | – | – | – | – |
| Cc1ccccc1COc1ccc(N2CCC[C@H]2CC(=O)O)cn1 | 450 nM | > 33000 nM | – | 1800 nM | – | – | – |
| Cc1ccccc1Cc1ccc(N2CC[C@H](c3ccccc3)[C@H]2CC(=O)O)cc1 | 11000 nM | > 33000 nM | – | – | – | – | – |
| O=C(O)C[C@@H]1CCCN1c1ccc(Oc2cccc(Cl)c2)cc1 | 680 nM | > 16000 nM | – | – | – | – | – |
| Cc1ccccc1Cc1ccc(N2CCC[C@@]2(C)CC(=O)O)cc1 | > 33000 nM | > 33000 nM | – | 23000 nM | – | – | – |
| CO[C@H]1C[C@@H](CC(=O)O)N(c2ccc(Oc3ccccc3C)cc2)C1 | – | 960 nM | 76% | 9000 nM | – | – | – |
| COc1ccc(Oc2ccc(N3C[C@@H](C(F)(F)F)C[C@H]3CC(=O)O)cc2)c(C)c1 | – | 170 nM | 41% | 39 nM | – | – | – |
| COc1ccc(F)c(-c2ccc(Cc3ccc(N4C[C@@H](C(F)(F)F)C[C@@H]4CC(=O)O)cc3)c(C)c2)c1 | 150 nM | 53 nM | 210% | – | – | – | – |
| O=C(O)C[C@@H]1C[C@H](C(F)(F)F)CN1c1ccc(Oc2ccccc2C(F)(F)F)cc1 | 310 nM | 1300 nM | 42% | – | – | – | – |
| CCOc1ccccc1Oc1ccc(N2CCC[C@H]2CC(=O)O)cc1 | 1700 nM | > 33000 nM | – | – | – | – | – |
| Cc1cccc(Oc2ccc(N3C[C@@H](C(F)(F)F)C[C@H]3CC(=O)O)cc2)c1C | 110 nM | 500 nM | 100% | 60 nM | – | – | – |
| O=C(O)C[C@@H]1CCCN1c1ccc(Oc2ccccc2-c2ccccc2)cc1 | 3500 nM | 1300 nM | 72% | – | – | – | – |
| Cc1ccccc1C(=O)c1ccc(N2CCC[C@H]2CC(=O)O)cc1 | 4600 nM | > 33000 nM | – | > 33000 nM | – | – | – |
| CC(C)(C)c1ccccc1Oc1ccc(N2CCC[C@H]2CC(=O)O)cc1 | 6500 nM | > 17000 nM | – | – | – | – | – |
| Cc1ccccc1COc1ccc(N2CCC[C@H]2CC(=O)O)cc1C | > 33000 nM | > 33000 nM | – | – | – | – | – |
| CN(C)c1cccc(Oc2ccc(N3CCC[C@H]3CC(=O)O)cc2)c1 | 1300 nM | > 33000 nM | – | – | – | – | – |
| Cc1cccc(C)c1Oc1ccc(N2C[C@@H](C(F)(F)F)C[C@H]2CC(=O)O)cc1 | 82 nM | 270 nM | 36% | – | – | – | – |
| COc1ccc(F)c(-c2ccc(Cc3ccc(N4CCC[C@H]4CC(=O)O)cc3)c(C)c2)c1 | 220 nM | 1900 nM | 160% | 310 nM | – | – | – |
| Cc1ccccc1[S+]([O-])c1ccc(N2CCC[C@H]2CC(=O)O)cc1 (mixture of isomers) | > 33000 nM | > 33000 nM | – | – | – | – | – |
